Series [1] has as its target T1, Proteinase-activated receptor 1 (Homo sapiens) (UniProt P25116).
T1 sequence (whole entry): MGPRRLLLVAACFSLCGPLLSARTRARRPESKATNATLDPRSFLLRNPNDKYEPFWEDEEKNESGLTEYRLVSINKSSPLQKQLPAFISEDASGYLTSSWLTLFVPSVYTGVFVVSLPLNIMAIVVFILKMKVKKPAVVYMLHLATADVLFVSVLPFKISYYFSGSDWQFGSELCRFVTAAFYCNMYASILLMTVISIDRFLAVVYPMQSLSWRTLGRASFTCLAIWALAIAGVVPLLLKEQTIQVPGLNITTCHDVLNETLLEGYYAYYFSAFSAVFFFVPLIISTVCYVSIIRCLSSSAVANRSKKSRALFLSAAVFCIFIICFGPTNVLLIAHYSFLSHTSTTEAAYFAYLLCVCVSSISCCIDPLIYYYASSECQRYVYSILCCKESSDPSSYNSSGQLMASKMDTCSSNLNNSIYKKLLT
Put plainly: (§1) Displacement of [3H]haTRAP from PAR1 in human platelet membrane. It counts as cell membranes. The gist of the method: (§2)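 Membranes from human platelets as the PAR-1 source, with tritiated high-affinity thrombin receptor activating peptide ([3H]haTRAP) as radioligand; IC50 reported ± SEM, n = 2.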

Series [2] addresses T2, Proteinase-activated receptor 1 (Homo sapiens, UniProt P25116).
T2 sequence (P25116 whole entry): T1 sequence (whole entry)
The series is described as §1. It counts as cell membranes. The gist of the method:
as §2

Series [3] concerns Cynomolgus monkey. The series can be described thus: Ex vivo inhibition of haTRAP-induced platelet aggregation in cynomolgus monkey at 3 mg/kg, po after 6 hrs. Format: functional. The settings on record: Macaca fascicularis. The procedure, abridged: (§3)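 Conscious, chaired cynomolgus monkeys dosed orally at 3 mg/kg in 20% PEG-HPBCD; blood drawn at 1 h intervals to 6 h, then at 24 h; haTRAP added ex vivo as agonist; aggregation read in a whole blood aggregometer, reported as percent reduction.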

Series [4] concerns Cynomolgus monkey. Put plainly: Ex vivo inhibition of haTRAP-induced platelet aggregation in cynomolgus monkey at 3 mg/kg, po 24 hrs. Format: functional. The conditions noted are these: Macaca fascicularis. The procedure, abridged: as §3
Series [5] can be described thus: AUC (0 to 6 hrs) in rat at 10 mg/kg, po. It counts as ADME, organism-based. Also noted: time < 6 hr, dose 10 mg/kg, route oral. The settings on record: plasma. The gist of the method: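 Rats given a single 10 mg/kg oral dose in 0.4% methylcellulose; plasma levels followed for 6 h and exposure reported as AUC from 0 to 6 h in ng·hr/mL.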
The subject of series [6] is Cynomolgus monkey. The series can be described thus: Inhibition of haTRAP-induced platelet aggregation in cynomolgus monkey at 1 mg/kg, po up to 6 hrs. Format: functional, organism-based. Also noted: dose 1 mg/kg. The conditions noted are these: Macaca fascicularis. The procedure, abridged:
(§4)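 Cynomolgus monkeys dosed orally at 1 mg/kg and kept conscious in chairs; blood sampled hourly up to 6 h and again at 24 h; haTRAP added to the samples to trigger aggregation, measured by whole blood aggregometry.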

Series [7] has as its system Cynomolgus monkey. Put plainly: Inhibition of haTRAP-induced platelet aggregation in cynomolgus monkey at 1 mg/kg, po after 24 hrs. It counts as functional. The settings on record: Macaca fascicularis. The procedure, abridged: as §4
A short description of series [8]: Bioavailability in cynomolgus monkey at 1 mg/kg, iv and 1.5 mg/kg, po. Format: ADME, organism-based, Macaca fascicularis. The conditions noted are these: in vivo.
Series [9] is described as follows: Half life in cynomolgus monkey at 1 mg/kg, iv and 1.5 mg/kg, po. It counts as ADME, organism-based, Macaca fascicularis. The conditions noted are these: in vivo.
Series [10] is described as follows: AUC (0 to 24 hrs) in cynomolgus monkey at 1 mg/kg, iv and 1.5 mg/kg, po. Format: ADME, organism-based, Macaca fascicularis. The settings on record: plasma.
A short description of series [11]: Cmax in cynomolgus monkey at 1 mg/kg, iv and 1.5 mg/kg, po. The conditions noted are these: in vivo. Format: ADME, organism-based, Macaca fascicularis.
Series [12] in a line: Tmax in cynomolgus monkey at 1 mg/kg, iv and 1.5 mg/kg, po. The settings on record: in vivo. Format: ADME, organism-based, Macaca fascicularis.

Calls of active or inactive are those of the source. The rule behind the calls is not given here.

On to `CCOC(=O)N1CCC[C@H]2[C@H](/C=C/c3ccc(-c4cccnc4)cn3)[C@@H]3[C@@H](C)OC(=O)[C@@H]3C[C@@H]21`, for which the outcome in series [1] was inactive. Consider `CCOC(=O)N1CCC[C@H]2[C@H](/C=C/c3ccc(-c4ccccc4F)cn3)[C@@H]3[C@@H](C)OC(=O)[C@@H]3C[C@@H]21`, for which the IC50 (commonly the point on the concentration scale where inhibition reaches its midpoint) in [2] came out at 153 nM. On the same count and under the same terms, the figure for `C[C@H]1OC(=O)[C@@H]2C[C@@H]3COCC[C@H]3[C@H](/C=C/c3ccc(-c4cccc(Cl)c4)cn3)[C@H]12` is 19 nM; for `C[C@H]1OC(=O)[C@@H]2C[C@@H]3CN(C(=O)C4CC4)CC[C@H]3[C@H](/C=C/c3ccc(-c4cccc(C(F)(F)F)c4)cn3)[C@H]12` it is 37.5 nM.

Compound `CCOC(=O)N1CC[C@@H]2[C@H](C[C@H]3C(=O)O[C@H](C)[C@H]3[C@H]2/C=C/c2ccc(-c3ccccn3)cn2)C1` had an IC50 in series [2] of 33.5 nM. Also, the results for the inhibition in vivo at 3 mg/kg in [3] and in [4] were 67% and 29%, respectively. As for `C[C@H]1OC(=O)[C@@H]2C[C@@H]3CN(C(=O)OCc4ccccc4)CC[C@H]3[C@H](/C=C/c3ccc(-c4cccc(C(F)(F)F)c4)cn3)[C@H]12`, the IC50 in series [2] is 25 nM. Same read-out and setting: the figure for `CCOC(=O)N1CCC[C@H]2[C@H](/C=C/c3ccc(-c4cccc(C#N)c4)cn3)[C@@H]3[C@@H](C)OC(=O)[C@@H]3C[C@@H]21` is 295 nM.

Turning to `CC(C)C(=O)N1CC[C@@H]2[C@H](C[C@H]3C(=O)O[C@H](C)[C@H]3[C@H]2/C=C/c2ccc(-c3cccc(C(F)(F)F)c3)cn2)C1`, the IC50 in series [2] was determined as 113 nM. Compound `C[C@H]1OC(=O)[C@@H]2C[C@@H]3CN(S(C)(=O)=O)CC[C@H]3[C@H](/C=C/c3ccc(-c4cccc(F)c4)cn3)[C@H]12` showed a half-maximal inhibitory concentration (IC50) in series [2] of 15 nM. In addition, the AUC(0-t) – broadly, exposure summed from dosing to a finite time, without extrapolation to infinity – at 6 h in series [5] is 5350 ng·h/mL. In addition, the inhibition in vivo – broadly, the drop in the measured response relative to a control, in per cent – at 3 mg/kg was 54% in [3] and 50% in [4]. Take `C[C@H]1OC(=O)[C@@H]2C[C@@H]3C[S+]([O-])CC[C@H]3[C@H](/C=C/c3ccc(-c4cccc(C(F)(F)F)c4)cn3)[C@H]12` (stereo in doubt): the IC50 in [2] was found to be 80 nM. In turn, `C[C@H]1OC(=O)[C@@H]2C[C@@H]3CN(C(=O)C4CC4)CC[C@H]3[C@H](/C=C/c3ccc(-c4cccc(F)c4)cn3)[C@H]12` returned an IC50 in series [2] of 15.5 nM. The same compound came in with an exposure AUC(0-t) at 6 h in series [5] of 4370 ng·h/mL. The inhibition in vivo at 3 mg/kg came to 100% in [3] and 72% in [4]. The corresponding values for `CCNC(=O)N1CC[C@@H]2[C@H](C[C@H]3C(=O)O[C@H](C)[C@H]3[C@H]2/C=C/c2ccc(-c3cccc(F)c3)cn2)C1` are 18.5 nM, 2050 ng·h/mL, 47% and 34%. With `C[C@H]1OC(=O)[C@@H]2C[C@@H]3CSCC[C@H]3[C@H](/C=C/c3ccc(-c4cccc(C(F)(F)F)c4)cn3)[C@H]12`, the IC50 in series [2] worked out at 22 nM. Take `C[C@H]1OC(=O)[C@@H]2C[C@@H]3COCC[C@H]3[C@H](/C=C/c3ccc(-c4cccc(F)c4F)cn3)[C@H]12`: the IC50 in [2] is 26 nM. Moreover, the AUC(0-t) at 6 h in series [5] amounted to 1190 ng·h/mL. As to `C[C@H]1OC(=O)[C@@H]2C[C@@H]3CN(C(=O)C4CC4)CC[C@H]3[C@H](/C=C/c3ccc(-c4ccccc4F)cn3)[C@H]12`, the IC50 in [2] is 8 nM. The area under the curve AUC(0-t) at 6 h in series [5] worked out at 6010 ng·h/mL. In addition, the inhibition in vivo at 3 mg/kg is 45% in series [3] and 39% in series [4]. On to `C[C@H]1OC(=O)[C@@H]2C[C@@H]3CNCC[C@H]3[C@H](/C=C/c3ccc(-c4cccc(C(F)(F)F)c4)cn3)[C@H]12`, for which the IC50 in series [2] amounted to 600 nM. `C[C@H]1OC(=O)[C@@H]2C[C@@H]3COCC[C@H]3[C@H](/C=C/c3ccc(-c4cccc(Cl)c4Cl)cn3)[C@H]12`: in series [2], the IC50 came to 21 nM. The compound `CC(=O)N1CC[C@@H]2[C@H](C[C@H]3C(=O)O[C@H](C)[C@H]3[C@H]2/C=C/c2ccc(-c3cccc(C(F)(F)F)c3)cn2)C1` showed a concentration for half-maximal inhibition (IC50) in [2] of 550 nM. Compound `C[C@H]1OC(=O)[C@@H]2C[C@@H]3C[S+]([O-])CC[C@H]3[C@H](/C=C/c3ccc(-c4cccc(C(F)(F)F)c4)cn3)[C@H]12` (single isomer, unassigned; isomer 2) came in with a 50% inhibitory concentration (IC50) in series [2] of 375 nM. On the same count and under the same terms, for `C[C@H]1OC(=O)[C@@H]2C[C@@H]3CS(=O)(=O)CC[C@H]3[C@H](/C=C/c3ccc(-c4cccc(C(F)(F)F)c4)cn3)[C@H]12` the value was 200 nM; for `C[C@H]1OC(=O)[C@@H]2C[C@@H]3CN(C(N)=O)CC[C@H]3[C@H](/C=C/c3ccc(-c4cccc(F)c4)cn3)[C@H]12`, 1100 nM. Compound `CCOC(=O)N1CC[C@@H]2[C@H](C[C@H]3C(=O)O[C@H](C)[C@H]3[C@H]2/C=C/c2ccc(-c3ccccc3F)cn2)C1` showed an IC50 in series [2] of 8 nM. Moreover, the AUC(0-t) at 6 h in series [5] is 3780 ng·h/mL. Also, the inhibition in vivo at 3 mg/kg in series [3] and in series [4] was 55% throughout. `C[C@H]1OC(=O)[C@@H]2C[C@@H]3COCC[C@H]3[C@H](/C=C/c3ccc(-c4ccccc4Cl)cn3)[C@H]12` displayed an IC50 in [2] of 13 nM. The compound `C[C@H]1OC(=O)[C@@H]2C[C@@H]3COCC[C@H]3[C@H](/C=C/c3ccc(-c4cccc(C(F)(F)F)c4)cn3)[C@H]12` had an IC50 in series [2] of 17 nM. Also, the AUC(0-t) at 6 h in [5] is 545 ng·h/mL. In series [2], `CCOC(=O)N1CCC[C@H]2[C@H](/C=C/c3ccc(-c4ccccc4C)cn3)[C@@H]3[C@@H](C)OC(=O)[C@@H]3C[C@@H]21` registered an IC50 of 600 nM. Consider `C[C@H]1OC(=O)[C@@H]2C[C@@H]3COCC[C@H]3[C@H](/C=C/c3ccc(-c4cccc(F)c4)cn3)[C@H]12`, for which the IC50 in series [2] turned out to be 26 nM. In series [5], this compound registered an AUC(0-t) at 6 h of 850 ng·h/mL. Further, the result in series [6] was Active. Moreover, the inhibition in vivo at 1 mg/kg in [7] stood at 80%.

The compound `CCOC(=O)N1CC[C@@H]2[C@H](C[C@H]3C(=O)O[C@H](C)[C@H]3[C@H]2/C=C/c2ccc(-c3cccc(C(F)(F)F)c3)cn2)C1` registered an IC50 in series [2] of 11 nM.

`COCCOC(=O)N1CC[C@@H]2[C@H](C[C@H]3C(=O)O[C@H](C)[C@H]3[C@H]2/C=C/c2ccc(-c3cccc(F)c3)cn2)C1` showed an IC50 in series [2] of 16.5 nM. For the same compound, in [5], the area under the curve AUC(0-t) at 6 h was 88 ng·h/mL.

`C[C@H]1OC(=O)[C@@H]2C[C@@H]3CN(C)CC[C@H]3[C@H](/C=C/c3ccc(-c4cccc(C(F)(F)F)c4)cn3)[C@H]12` returned an IC50 in series [2] of 762 nM.

In series [2], `C[C@H]1OC(=O)[C@@H]2C[C@@H]3COCC[C@H]3[C@H](/C=C/c3ccc(-c4ccccc4F)cn3)[C@H]12` showed a 50% inhibitory concentration (IC50) of 25 nM. Besides, in series [5], the AUC(0-t) at 6 h was 1050 ng·h/mL. In series [6], the outcome was Active. This compound returned an inhibition in vivo at 1 mg/kg in series [7] of 55%. Further, the bioavailability (commonly dose-corrected exposure relative to a reference, in per cent) in series [8] came to 71%. For the same compound, in series [9], the half-life (commonly how long it takes for the measured level to halve) was 8.6 h. Also, in [10], the AUC(0-t) was determined as 3700 ng·h/mL. In addition, the Cmax (in general, the peak of the concentration-time curve) in series [11] was determined as 610 ng/mL. Further, the Tmax (commonly the time at which the peak concentration occurs) in [12] is 1.7 h. For `CCOC(=O)N1CCC[C@H]2[C@H](/C=C/c3ccc(-c4cccc(F)c4)cn3)[C@@H]3[C@@H](C)OC(=O)[C@@H]3C[C@@H]21`, the IC50 in series [2] was determined as 224 nM. On to `CCCS(=O)(=O)N1CC[C@@H]2[C@H](C[C@H]3C(=O)O[C@H](C)[C@H]3[C@H]2/C=C/c2ccc(-c3cccc(F)c3)cn2)C1`, for which, in series [2], the IC50 amounted to 101 nM.

For the origin of these results see ChEMBL document CHEMBL1148816, “Heterotricyclic himbacine analogs as potent, orally active thrombin receptor (protease activated receptor-1) antagonists” (J Med Chem, 2007).
